# BindingDB's records for doi:10.1016/j.bmcl.2012.01.074 (Spanish National Cancer Research Centre (Cnio), 2012)
# Molecular target: Phosphatidylinositol 3-kinase regulatory subunit alpha/4,5-bisphosphate 3-kinase catalytic subunit alpha isoform (Homo sapiens, UniProt P27986+P42336)
# Assay: Inhibition of PI3K p110alpha/p85alpha
# Summary of the method: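 Biochemical kinase assay following the kit manufacturer's protocol with a modified kinase buffer (50 mM HEPES pH 7.5, 3 mM MgCl2, 100 mM NaCl, 1 mM EGTA, 0.04% CHAPS, 2 mM TCEP, 0.01 mg/ml BGG); 10 nM enzyme; ATP 50 µM; values are averages of two independent experiments, each in duplicate.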
# Chain of Phosphatidylinositol 3-kinase regulatory subunit alpha/4,5-bisphosphate 3-kinase catalytic subunit alpha isoform (P27986 whole entry, canonical isoform): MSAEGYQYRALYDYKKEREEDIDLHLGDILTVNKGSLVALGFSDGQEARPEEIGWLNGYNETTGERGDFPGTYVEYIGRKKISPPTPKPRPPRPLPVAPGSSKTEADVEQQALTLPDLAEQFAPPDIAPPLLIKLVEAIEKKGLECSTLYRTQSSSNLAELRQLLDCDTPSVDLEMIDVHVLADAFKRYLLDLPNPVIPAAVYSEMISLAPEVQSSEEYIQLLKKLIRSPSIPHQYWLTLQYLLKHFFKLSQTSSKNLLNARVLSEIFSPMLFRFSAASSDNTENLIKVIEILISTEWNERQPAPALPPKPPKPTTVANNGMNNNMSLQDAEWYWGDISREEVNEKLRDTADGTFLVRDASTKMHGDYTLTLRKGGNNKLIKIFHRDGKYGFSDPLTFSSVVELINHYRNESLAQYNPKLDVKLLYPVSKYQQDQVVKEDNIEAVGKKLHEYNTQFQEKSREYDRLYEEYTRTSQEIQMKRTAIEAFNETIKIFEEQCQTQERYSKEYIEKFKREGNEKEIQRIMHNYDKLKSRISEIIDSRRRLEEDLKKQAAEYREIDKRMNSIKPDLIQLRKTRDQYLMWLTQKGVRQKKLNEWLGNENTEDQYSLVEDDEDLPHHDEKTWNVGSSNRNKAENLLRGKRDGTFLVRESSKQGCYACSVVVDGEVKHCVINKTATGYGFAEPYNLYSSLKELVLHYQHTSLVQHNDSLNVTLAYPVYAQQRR
# Chain of Phosphatidylinositol 3-kinase regulatory subunit alpha/4,5-bisphosphate 3-kinase catalytic subunit alpha isoform (P42336 whole entry, canonical isoform): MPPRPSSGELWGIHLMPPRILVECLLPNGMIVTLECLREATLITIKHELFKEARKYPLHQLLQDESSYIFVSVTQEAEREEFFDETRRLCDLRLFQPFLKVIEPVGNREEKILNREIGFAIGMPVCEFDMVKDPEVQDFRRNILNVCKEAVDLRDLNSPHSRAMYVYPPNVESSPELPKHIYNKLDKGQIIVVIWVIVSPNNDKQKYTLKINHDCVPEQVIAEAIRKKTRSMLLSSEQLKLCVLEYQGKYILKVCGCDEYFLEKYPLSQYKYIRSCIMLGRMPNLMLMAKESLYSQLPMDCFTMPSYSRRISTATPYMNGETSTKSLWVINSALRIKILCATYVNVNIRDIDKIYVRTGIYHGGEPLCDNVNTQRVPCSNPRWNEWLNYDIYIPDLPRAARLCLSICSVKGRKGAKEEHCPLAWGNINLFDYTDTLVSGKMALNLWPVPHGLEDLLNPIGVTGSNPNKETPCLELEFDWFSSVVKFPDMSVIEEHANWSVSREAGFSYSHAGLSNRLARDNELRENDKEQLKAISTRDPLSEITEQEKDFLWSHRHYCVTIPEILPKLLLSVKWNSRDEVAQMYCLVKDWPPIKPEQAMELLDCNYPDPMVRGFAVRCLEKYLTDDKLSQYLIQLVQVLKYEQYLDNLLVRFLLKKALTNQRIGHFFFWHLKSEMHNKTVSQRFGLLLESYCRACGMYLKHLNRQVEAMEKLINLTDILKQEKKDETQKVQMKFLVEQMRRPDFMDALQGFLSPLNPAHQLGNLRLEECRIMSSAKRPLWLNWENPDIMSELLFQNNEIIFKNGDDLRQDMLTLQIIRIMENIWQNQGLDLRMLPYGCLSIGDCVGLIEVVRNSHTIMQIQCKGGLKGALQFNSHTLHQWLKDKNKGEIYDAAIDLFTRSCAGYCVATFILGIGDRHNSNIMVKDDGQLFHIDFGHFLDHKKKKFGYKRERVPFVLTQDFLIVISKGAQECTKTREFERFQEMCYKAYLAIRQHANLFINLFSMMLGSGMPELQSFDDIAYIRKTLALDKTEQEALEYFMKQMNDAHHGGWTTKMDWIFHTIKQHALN
row,Structure (SMILES),IC50 [nM]
1,Oc1cccc(-c2cn3cc(CN4CCOCC4)nc3c(N3CCOCC3)n2)c1,444
2,OCc1cn2cc(-c3cccc(O)c3)nc(N3CCOCC3)c2n1,639
3,CC(=O)N1CCN(Cc2cn3cc(-c4cccc(O)c4)nc(N4CCOCC4)c3n2)CC1,451
4,Oc1cccc(-c2cn3cc(C(F)(F)F)nc3c(N3CCOCC3)n2)c1,108
5,Cc1cn2cc(-c3cccc(O)c3)nc(N3CCOCC3)c2n1,96
6,CCNC(=O)c1cn2cc(-c3cccc4[nH]ncc34)nc(N3CCOCC3)c2n1,92
7,CNC(=O)c1cn2cc(-c3cccc4[nH]ncc34)nc(N3CCOCC3)c2n1,110
8,Oc1cccc(-c2cn3cc(C4CC4)nc3c(N3CCOCC3)n2)c1,340
9,O=C(NCCN1CCOCC1)c1cn2cc(-c3cccc4[nH]ncc34)nc(N3CCOCC3)c2n1,38
10,O=C1CN(Cc2cn3cc(-c4cccc(O)c4)nc(N4CCOCC4)c3n2)CCN1,540
